Ki and Ratio data for 21 compounds are collected here from ChEMBL document CHEMBL1131058, “Studies on quinazolines and 1,2,4-benzothiadiazine 1,1-dioxides. 8.1, 2 synthesis and pharmacological evaluation of tricyclic fused quinazolines and 1,2,4-benzothiadiazine 1,1-dioxides as potential alpha1-adrenoceptor antagonists” (J Med Chem, 1998).

Experiment [1] concerns the target T1, Adrenergic receptor alpha-1 (Rattus norvegicus, UniProt P15823+P23944+P43140).
T1 sequence (P15823 whole entry): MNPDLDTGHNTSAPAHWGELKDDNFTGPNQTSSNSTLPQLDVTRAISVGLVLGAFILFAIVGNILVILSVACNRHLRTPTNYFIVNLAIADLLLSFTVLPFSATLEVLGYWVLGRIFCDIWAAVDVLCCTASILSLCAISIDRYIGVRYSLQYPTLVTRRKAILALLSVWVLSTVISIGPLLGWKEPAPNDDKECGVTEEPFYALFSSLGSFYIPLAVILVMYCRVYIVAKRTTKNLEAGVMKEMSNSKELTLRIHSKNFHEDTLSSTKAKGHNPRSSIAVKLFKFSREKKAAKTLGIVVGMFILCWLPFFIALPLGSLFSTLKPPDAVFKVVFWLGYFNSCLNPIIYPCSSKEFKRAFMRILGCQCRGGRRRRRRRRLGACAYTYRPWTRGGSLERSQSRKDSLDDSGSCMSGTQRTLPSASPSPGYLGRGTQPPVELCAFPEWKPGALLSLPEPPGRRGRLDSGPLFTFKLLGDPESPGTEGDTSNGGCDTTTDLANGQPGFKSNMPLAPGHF
T1 sequence (P23944 whole entry): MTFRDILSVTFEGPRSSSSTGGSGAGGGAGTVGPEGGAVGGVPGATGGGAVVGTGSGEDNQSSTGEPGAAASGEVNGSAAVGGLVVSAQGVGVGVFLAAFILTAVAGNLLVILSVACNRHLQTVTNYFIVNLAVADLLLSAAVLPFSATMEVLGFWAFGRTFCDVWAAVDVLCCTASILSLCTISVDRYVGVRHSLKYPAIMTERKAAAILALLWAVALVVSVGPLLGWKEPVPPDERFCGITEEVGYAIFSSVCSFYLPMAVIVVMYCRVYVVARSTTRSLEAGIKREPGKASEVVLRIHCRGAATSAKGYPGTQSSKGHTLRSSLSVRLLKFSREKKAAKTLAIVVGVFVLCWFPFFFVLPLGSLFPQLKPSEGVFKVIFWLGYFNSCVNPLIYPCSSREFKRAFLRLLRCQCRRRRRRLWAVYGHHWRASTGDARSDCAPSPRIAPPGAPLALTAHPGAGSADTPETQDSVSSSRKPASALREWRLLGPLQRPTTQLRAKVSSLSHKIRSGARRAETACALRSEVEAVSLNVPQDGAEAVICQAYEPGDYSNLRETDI
T1 sequence (P43140 whole entry): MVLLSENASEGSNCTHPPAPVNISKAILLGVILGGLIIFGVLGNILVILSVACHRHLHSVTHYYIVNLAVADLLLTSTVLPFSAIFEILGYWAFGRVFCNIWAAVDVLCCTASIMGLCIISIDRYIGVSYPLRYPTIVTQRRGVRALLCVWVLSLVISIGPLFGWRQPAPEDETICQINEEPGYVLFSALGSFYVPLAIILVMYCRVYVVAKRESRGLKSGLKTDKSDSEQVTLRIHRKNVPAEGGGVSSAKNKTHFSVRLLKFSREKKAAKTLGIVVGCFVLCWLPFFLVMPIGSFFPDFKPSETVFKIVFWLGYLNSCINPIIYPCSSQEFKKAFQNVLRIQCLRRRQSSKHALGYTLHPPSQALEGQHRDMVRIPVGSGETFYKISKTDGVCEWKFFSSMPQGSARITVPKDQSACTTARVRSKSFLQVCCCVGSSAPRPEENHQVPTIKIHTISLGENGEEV
The experiment in a line: Binding affinity towards Alpha-1 adrenergic receptor measured by displacement of [3H]prazosin from rat brain cortex membranes. It is filed as cell membranes, Membrane. The method in brief:
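Triplicate competition binding against 0.2-0.25 nM [³H]prazosin in Tris buffer pH 7.4, 30 min at room temperature. Competitor range 0.1-200 nM. Nonspecific binding defined with 10 µM phentolamine. Reaction stopped by GF/B filtration with two cold Tris washes. Membrane protein 300-400 µg per assay. Ki calculated from the data; mean ± SEM of 3-6 experiments.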

Experiment [2] can be described thus: Selectivity ratio for binding affinity towards alpha2 and alpha-1 adrenoceptors. The method in brief:
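Ratio of α2 Ki ([³H]clonidine binding) to α1 Ki ([³H]prazosin binding), both measured in rat cortical membrane competition assays.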

In experiment [3] the target is T2, Adrenergic receptor alpha-2 (Rattus norvegicus, UniProt P22086+P19328+P22909).
T2 sequence (P22086 whole entry): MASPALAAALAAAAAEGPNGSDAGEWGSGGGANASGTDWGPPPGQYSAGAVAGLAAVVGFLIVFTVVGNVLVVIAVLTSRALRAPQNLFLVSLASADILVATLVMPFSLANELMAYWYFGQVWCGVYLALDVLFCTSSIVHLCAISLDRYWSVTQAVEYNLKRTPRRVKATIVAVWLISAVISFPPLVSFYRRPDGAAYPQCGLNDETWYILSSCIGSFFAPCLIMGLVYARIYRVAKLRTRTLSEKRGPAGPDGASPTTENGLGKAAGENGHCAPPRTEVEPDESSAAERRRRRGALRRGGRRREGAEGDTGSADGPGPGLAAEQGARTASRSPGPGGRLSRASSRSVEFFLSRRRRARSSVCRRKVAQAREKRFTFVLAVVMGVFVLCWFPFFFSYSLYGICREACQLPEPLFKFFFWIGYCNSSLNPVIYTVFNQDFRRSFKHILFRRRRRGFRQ
T2 sequence (P19328 whole entry): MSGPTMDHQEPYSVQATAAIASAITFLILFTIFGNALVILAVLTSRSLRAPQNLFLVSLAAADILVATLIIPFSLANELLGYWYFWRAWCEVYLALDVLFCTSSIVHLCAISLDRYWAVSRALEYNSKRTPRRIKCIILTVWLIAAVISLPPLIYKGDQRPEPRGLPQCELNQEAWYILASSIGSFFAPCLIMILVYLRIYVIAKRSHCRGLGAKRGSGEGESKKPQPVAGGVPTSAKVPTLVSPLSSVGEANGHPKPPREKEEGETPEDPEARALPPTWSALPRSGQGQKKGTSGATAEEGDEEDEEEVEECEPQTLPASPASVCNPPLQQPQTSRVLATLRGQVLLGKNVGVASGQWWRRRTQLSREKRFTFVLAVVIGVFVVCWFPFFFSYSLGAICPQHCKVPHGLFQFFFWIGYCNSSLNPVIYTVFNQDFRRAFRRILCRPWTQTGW
T2 sequence (P22909 whole entry): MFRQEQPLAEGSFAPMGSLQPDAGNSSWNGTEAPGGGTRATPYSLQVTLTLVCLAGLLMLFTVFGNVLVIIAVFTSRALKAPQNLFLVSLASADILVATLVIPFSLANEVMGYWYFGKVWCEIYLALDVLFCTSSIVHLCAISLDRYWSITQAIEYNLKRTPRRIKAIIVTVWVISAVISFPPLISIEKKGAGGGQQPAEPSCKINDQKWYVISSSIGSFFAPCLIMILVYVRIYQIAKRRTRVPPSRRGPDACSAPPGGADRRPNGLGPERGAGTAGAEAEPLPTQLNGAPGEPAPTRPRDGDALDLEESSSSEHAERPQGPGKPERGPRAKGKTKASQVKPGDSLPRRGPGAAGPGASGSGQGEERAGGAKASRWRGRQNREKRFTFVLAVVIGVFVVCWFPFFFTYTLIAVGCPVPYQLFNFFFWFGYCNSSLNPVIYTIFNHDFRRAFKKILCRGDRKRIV
The experiment in a line: Displacement of clonidine from Alpha-2 adrenergic receptor in rat brain cortex. It is filed as tissue-based. In a few lines: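 α2 competition binding run in triplicate with 1 nM [³H]clonidine plus 10 mM MgCl₂ in Tris pH 7.4, 30 min at room temperature. Test compounds at 1-100 µM. Nonspecific binding defined with 10 µM clonidine. Membranes collected on GF/B filters and washed twice with cold Tris. Protein 300-400 µg per assay. Ki given as mean ± SEM of 3-6 experiments.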

Structures are written as SMILES.

For orientation: Ki means the equilibrium dissociation constant of an inhibitor or competing ligand from its target. Turning to `COc1ccccc1N1CCN(Cc2c(Br)nc3c4ccccc4nc(O)n23)CC1`, the Ki in experiment [1] is over 10 µM.
The same measure, in the same setting: under `COc1ccccc1N1CCN(Cc2nc3c4ccccc4nc(O)n3c2Br)CC1` stands over 10 µM; under `Cn1c(=O)n2c(CN3CCN(c4ccccc4Cl)CC3)c(Br)nc2c2ccccc21`, over 10 µM.
Still for that read-out and setting: in the case of `COc1ccccc1N1CCN(Cc2c(Br)nc3c4ccccc4n(C)c(=O)n23)CC1` it was over 10 µM.
Turning to `COc1ccccc1N1CCN(CC2CN=C3Nc4ccccc4S(=O)(=O)N32)CC1` (stereo not given), the Ratio in experiment [2] was 93. The inhibitory constant (Ki) was 0.46 µM in experiment [3] and 0.00495 µM in experiment [1].
Compound `Cn1c(=O)n2c(Br)c(CN3CCN(c4ccccc4Cl)CC3)nc2c2ccccc21` returned a Ki in experiment [1] of over 10 µM.
As for `Oc1nc2ccccc2c2nc(CN3CCN(c4ccccc4Cl)CC3)cn12`, in experiment [2], the Ratio worked out at 486. Moreover, the Ki in experiment [3] was 4.51 µM; in experiment [1], 0.00929 µM.
On to `COc1ccccc1N1CCN(Cc2cnc3c4ccccc4n(C)c(=O)n23)CC1`, for which the Ratio in experiment [2] was determined as 506. Also, the values for the Ki in experiment [3] and in experiment [1] were 3.09 µM and 0.0061 µM, respectively.
On to `COc1ccccc1N1CCN(Cc2cn3c(=O)n(C)c4ccccc4c3n2)CC1`, for which the Ratio in experiment [2] amounted to 499. For the same compound, the Ki in experiment [3] is 3.25 µM; in experiment [1], 0.0065 µM.
Compound `COc1ccccc1N1CCN(CC2CN=C3Nc4ccccc4C(=O)N32)CC1` (stereo not given) came in with an inhibition constant Ki in experiment [1] of 0.186 µM.
Same read-out and setting: under `O=c1c2ccccc2nc2sc(Br)c(CN3CCN(c4ccccc4Cl)CC3)n12` stands over 10 µM; under `COc1ccccc1N1CCN(Cc2nc3c4ccccc4n(C)c(=O)n3c2Br)CC1`, over 10 µM.
Regarding `O=S1(=O)c2ccccc2NC2=NCC(CN3CCN(c4ccccc4Cl)CC3)N21` (stereo not given), the Ratio in experiment [2] worked out at 194. Further, the Ki in experiment [3] came to 2.29 µM; in experiment [1] it was 0.0118 µM.
Consider `COc1ccccc1N1CCN(Cc2c(Br)sc3nc4ccccc4c(=O)n23)CC1`, for which, in experiment [1], the Ki is over 10 µM.
The same measure, in the same setting: in the case of `COc1ccccc1N1CCN(CC2CSc3nc4ccccc4c(=O)n32)CC1` (stereo not given) it was over 10 µM.
For the compound `Oc1nc2ccccc2c2nc(Br)c(CN3CCN(c4ccccc4Cl)CC3)n12`, in experiment [1], the Ki is over 10 µM.
With `Cn1c(=O)n2cc(CN3CCN(c4ccccc4Cl)CC3)nc2c2ccccc21`, the Ratio in experiment [2] was determined as 36. In addition, the Ki amounted to 0.513 µM in experiment [3] and 0.0141 µM in experiment [1].
Compound `Oc1nc2ccccc2c2nc(CN3CCN(c4ccccc4Cl)CC3)c(Br)n12` returned an inhibitory constant (Ki) in experiment [1] of over 10 µM.
In the case of `Cn1c(=O)n2c(CN3CCN(c4ccccc4Cl)CC3)cnc2c2ccccc21`, the Ratio in experiment [2] came to 123. Besides, the Ki in experiment [3] was determined as 0.525 µM; in experiment [1] it was 0.00428 µM.
With `O=c1c2ccccc2nc2scc(CN3CCN(c4ccccc4Cl)CC3)n12`, the Ki in experiment [1] is over 10 µM.
Still for that read-out and setting: in the case of `COc1ccccc1N1CCN(Cc2csc3nc4ccccc4c(=O)n23)CC1` it was over 10 µM.
